Data on 18 molecules can be found in PMC5600879 (Journal of computer-aided molecular design, 2014).

Holding throughout (assay type): cell-based, human
The nature of data set [1]: Raji cell viability by Trypan Blue staining. Conditions: human, Raji cells. The method in brief:
(§1)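 Raji cells incubated 48 h at 37 °C in RPMI-1640 with 10 % FCS, n-butyric acid (4 mmol), TPA (32 pmol), and test compound at 0.32, 3.2, 16 or 32 nmol (10- to 1,000-fold of TPA). Viability was scored by Trypan Blue staining, and viability above 60 % was required to count as non-cytotoxic. Each concentration was run three times and averaged.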

Data set [2] relates to TPA-induced EBV-EA expression in Raji cells. The experiment in a line: EBV-EA activation assay. As to conditions: for Exp. Act.: class from experimental LogCurvP, threshold 1.25; for LogCurvP: log10 transformed response fingerprint (CurveP) of the four-dose EBV-EA data.
For the next data set, the system named is Raji cells. The experiment in a line: Raji cell viability by Trypan Blue staining. As to conditions: value in parentheses at 32 (1,000-fold of TPA); Trypan Blue staining. The method in brief: as §1

For `O=C(O)COc1cccc2ccccc12` [Compound 18, 2-(naphthalen-1-yloxy)acetic acid], the viability (as a rule, a per cent measure of how many cells are alive, often set against a control) at 48 h, 32 nmol in data set [1] is over 60%. In addition, in data set [2], the “Exp. Act.” value is “Marginal active (active/marginally active threshold at LogCurvP = 1.25)” and the LogCurvP was determined as 1.04.
`CN(C)CCCNC(=O)/C=C/c1ccc2c(c1)OCO2` [Compound 16, (E)-3-(benzo[d] [1, 3]dioxol-5-yl)-N-(3-(dimethylamino)propyl)acrylamide]: in the data set with Raji cells, the “viability percentages of Raji cells” value is on record as over 60%. Besides, in data set [2], the “Exp. Act.” value is “Marginal active (active/marginally active threshold at LogCurvP = 1.25)” and the LogCurvP worked out at 0.85.
Molecule `COc1ccc(O)c(C(=O)/C=C/c2cccc(OC)c2OC)c1` [Compound 5, (E)-3-(2,3-dimethoxyphenyl)-1-(2-hydroxy-5-methoxyphenyl)prop-2-en-1-one] gave a viability at 48 h, 32 nmol in data set [1] of over 60%. In addition, in data set [2], the “Exp. Act.” value is “Active” and the LogCurvP is 1.43.
Turning to `O=C(/C=C/c1ccc2c(c1)OCO2)NCCc1ccc(Cl)cc1` [Compound 14, (E)-3-(benzo[d] [1, 3]dioxol-5-yl)-N-(4-chlorophenethyl)acrylamide], the “viability percentages of Raji cells” value with Raji cells is on record as over 60%. Further, in data set [2], the “Exp. Act.” value is “Marginal active (active/marginally active threshold at LogCurvP = 1.25)” and the LogCurvP came out at 0.85.
In data set [1], `COc1cccc(CN(C)C(=O)/C=C/c2cccc(O)c2)c1` [Compound 1, (E)-3-(3-hydroxyphenyl)-N-(3-methoxybenzyl)-N-methylacrylamide] gave a viability at 48 h, 32 nmol of over 60%. In addition, the LogCurvP in data set [2] was found to be 1.04.
As for `COc1cc(/C=C/C(=O)CC(=O)/C=C/c2ccc(O)c(OC)c2)ccc1O` [Curcumin, reference compound], the viability at 48 h, 32 nmol in data set [1] was over 60%. In data set [2], the “Exp. Act.” value is recorded as “Active” and the LogCurvP was 1.43.
`COc1ccc2oc(-c3ccc(O)c(O)c3)cc(=O)c2c1` [Compound 11, 2-(3,4-dihydroxyphenyl)-6-methoxy-4H-chromen-4-one] came in with a viability at 48 h, 32 nmol in data set [1] of over 60%. Moreover, in data set [2], the “Exp. Act.” value was “Active” and the LogCurvP was 1.43.
In data set [1], `O=c1cc(-c2ccc(O)c(O)c2)oc2ccc(O)cc12` [Compound 9, 2-(3,4-dihydroxyphenyl)-6-hydroxy-4H-chromen-4-one] came in with a viability at 48 h, 32 nmol of over 60%. Further, in data set [2], the “EBV-EA inhibition potency, comparison in words” value is recorded as “most potent analog among the tested compounds”; the “Exp. Act.” value was “Active”; the LogCurvP is given as 1.43.
For the molecule `CN(Cc1cccc(O)c1)C(=O)/C=C/c1cccc(O)c1` [Compound 2, (E)-N-(3-hydroxybenzyl)-3-(3-hydroxyphenyl)-N-methylacrylamide], in data set [1], the viability at 48 h, 32 nmol was over 60%. Also, in data set [2], the “Exp. Act.” value is “Marginal active (active/marginally active threshold at LogCurvP = 1.25)” and the LogCurvP is 1.04.
For `O=C(/C=C/c1cccc(O)c1)NCc1cccc(O)c1` [Compound 4, (E)-N-(3-hydroxybenzyl)-3-(3-hydroxyphenyl)acrylamide] the same measures were over 60%, “Marginal active (active/marginally active threshold at LogCurvP = 1.25)” and 1.04.
The corresponding values for `COC(=O)COc1cccc2ccccc12` [Compound 17, Methyl 2-(naphthalen-1-yloxy)acetate] are over 60%, “Marginal active (active/marginally active threshold at LogCurvP = 1.25)” and 1.04.
The molecule `O=C(/C=C/c1cccc(O)c1O)c1cc(O)ccc1O` [Compound 7, (E)-3-(2,3-dihydroxyphenyl)-1-(2,5-dihydroxyphenyl)prop-2-en-1-one] yielded a viability at 48 h, 32 nmol in data set [1] of over 60%. Also, in data set [2], the “EBV-EA inhibition potency, comparison in words” value was “less potent than its ring-closed analog 9”; the “Exp. Act.” value is reported as “Active”; the LogCurvP is 1.43.
For `COc1ccc(CCNC(=O)/C=C/c2ccc3c(c2)OCO3)cc1OC` [Compound 13, (E)-3-(benzo[d] [1, 3]dioxol-5-yl)-N-(3,4-dimethoxyphenethyl)acrylamide], the “viability percentages of Raji cells” value in the data set on Raji cells is given as over 60%. In addition, in data set [2], the “Exp. Act.” value is given as “Marginal active (active/marginally active threshold at LogCurvP = 1.25)” and the LogCurvP stood at 1.04.
With `COc1cccc(/C=C/C(=O)NCc2cccc(OC)c2)c1` [Compound 3, (E)-N-(3-methoxybenzyl)-3-(3-methoxyphenyl)acrylamide], in data set [1], the viability at 48 h, 32 nmol was over 60%. In data set [2], the “Exp. Act.” value is on record as “Marginal active (active/marginally active threshold at LogCurvP = 1.25)” and the LogCurvP is recorded as 1.04.
In the case of `COc1ccc2oc(-c3ccc(O)c(OC)c3)cc(=O)c2c1` [Compound 10, 2-(4-hydroxy-3-methoxyphenyl)-6-methoxy-4H-chromen-4-one], in data set [1], the viability at 48 h, 32 nmol was over 60%. In data set [2], the “Exp. Act.” value was “Active” and the LogCurvP amounted to 1.43.
Turning to `COc1ccc2c(c1)C(=O)CC(c1cccc(O)c1O)O2` (stereo not shown) [Compound 6, 2-(2,3-dihydroxyphenyl)-6-methoxychroman-4-one], the viability at 48 h, 32 nmol in data set [1] was over 60%. Also, in data set [2], the “Exp. Act.” value is listed as “Active” and the LogCurvP was found to be 1.43.
`COc1ccc2oc(-c3ccc(OC)c(OC)c3)cc(=O)c2c1` [Compound 8, 2-(3,4-dimethoxyphenyl)-6-methoxy-4H-chromen-4-one] came in with a viability at 48 h, 32 nmol in data set [1] of over 60%. Besides, in data set [2], the “Exp. Act.” value is listed as “Active” and the LogCurvP was determined as 1.43.
Regarding `O=C(/C=C/c1ccc2c(c1)OCO2)NCCCc1ccccc1` [Compound 15, (E)-3-(benzo[d] [1, 3]dioxol-5-yl)-N-(3-phenylpropyl)acrylamide], the “viability percentages of Raji cells” value in the data set with Raji cells is on record as over 60%. In data set [2], the “Exp. Act.” value is given as “Marginal active (active/marginally active threshold at LogCurvP = 1.25)” and the LogCurvP stood at 1.04.
